Assay outcomes: PubChem BioAssay, Sanford-Burnham Center for Chemical Genomics
SENP8 block-1: blocks the human protease SENP8 | purified SENP8, Z-RLRGG-aminoluciferin cleavage, luminescence | inhibition, % at 10 µM | hit rate 1.2% among 330,000 | AID 2540; in the data active = inhibition above about 50%
NRP1-CendR mod: alters CendR peptide binding to human NRP-1; O14786; FAM-RPARPAR peptide binding to NRP-1, fluorescence polarization; inhibition, % at 25 µM; hit rate 0.85% among 360,000; AID 602438;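 active = inhibition or corrected inhibition above about 18%, plus a signal ratio from 0.5 to 1.5, limit read from the data, passing the limit was not always enough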
Target sequence (O14786 whole entry, looked up): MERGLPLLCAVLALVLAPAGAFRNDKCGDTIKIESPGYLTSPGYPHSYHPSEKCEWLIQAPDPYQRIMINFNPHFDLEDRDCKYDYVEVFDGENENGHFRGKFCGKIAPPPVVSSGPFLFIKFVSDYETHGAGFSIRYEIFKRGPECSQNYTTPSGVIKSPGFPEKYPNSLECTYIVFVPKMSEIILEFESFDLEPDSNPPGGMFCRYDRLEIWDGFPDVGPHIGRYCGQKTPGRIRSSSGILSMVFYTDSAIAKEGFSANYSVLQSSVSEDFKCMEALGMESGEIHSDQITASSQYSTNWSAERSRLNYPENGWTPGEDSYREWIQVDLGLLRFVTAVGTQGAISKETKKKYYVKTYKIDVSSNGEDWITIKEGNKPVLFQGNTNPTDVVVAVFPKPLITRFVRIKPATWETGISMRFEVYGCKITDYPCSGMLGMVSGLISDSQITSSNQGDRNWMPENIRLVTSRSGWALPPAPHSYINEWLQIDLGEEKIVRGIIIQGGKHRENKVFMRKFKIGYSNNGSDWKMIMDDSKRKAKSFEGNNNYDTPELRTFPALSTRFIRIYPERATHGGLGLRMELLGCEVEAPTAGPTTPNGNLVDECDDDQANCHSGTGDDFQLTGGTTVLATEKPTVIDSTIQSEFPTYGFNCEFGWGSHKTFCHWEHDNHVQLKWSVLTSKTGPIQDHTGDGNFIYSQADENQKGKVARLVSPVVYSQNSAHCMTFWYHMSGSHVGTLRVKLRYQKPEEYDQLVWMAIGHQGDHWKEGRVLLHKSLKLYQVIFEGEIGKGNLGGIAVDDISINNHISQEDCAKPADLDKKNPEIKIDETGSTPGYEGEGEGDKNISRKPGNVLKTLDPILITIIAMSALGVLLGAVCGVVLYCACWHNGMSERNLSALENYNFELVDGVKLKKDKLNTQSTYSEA
SENP7 block: inhibitors of human SENP7 protease | Q9BQF6 | recombinant SENP7, Z-RLRGG-aminoluciferin luminescence, 40 min | inhibition, % at 5 µM | hit rate 1.5% among 330,000;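 active = inhibition above about 50% at the single test dose, limit read from the data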;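 also: plate controls were DMSO with enzyme for no effect and no enzyme buffer wells for full effect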
SENP1 inh: blocks the human SENP1 SUMO protease catalytic domain. Q9P0U3. hit rate 0.21% among 360,000. AID 624204. recombinant SENP1 catalytic domain, CyPet-SUMO1-YPet FRET cleavage. inhibition, % at 10 µM;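 active = inhibition at least 30% at 10 µM, raw YFP signal under a set limit, fluorescence ratio 0.5 to 1.5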;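 also: 0% = enzyme with DMSO and 100% = no enzyme wells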
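Material: hSENP1 catalytic domain, recombinant; medium: Tris pH 8 with BME, BSA, NP40 and catalase; compound: single concentration of 10 µM compound, 0.5% DMSO final; technique: FRET read of cyan and yellow fluorescence; timing: 50 min enzyme reaction, room temperature, light-protected; reagent: SFCypet-SUMO1-SFYpet substrate at 25 nM; control set: no-enzyme low, enzyme-DMSO high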
SENP8 block-2: inhibitors of human SENP8 protease; Q96LD8; recombinant SENP8, Nedd8 substrate fluorescence; inhibition, % at 20 µM; hit rate 0.64% among 360,000; AID 602440; in the data active = inhibition mostly above about 40%, no sharp cut-off; inactive = mostly below about 27%
SENP6 inh: blocks the human protease SENP6. Q9GZR1. Recombinant SENP6 catalytic domain, aminoluciferin luminescence. inhibition, % at 10 µM. hit rate 1.8% among 330,000. AID 2599;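 active = inhibition above about 50% at the single tested dose, limit read from the data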;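 also: plate controls were DMSO wells with enzyme for no effect and DMSO wells lacking enzyme for full effect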
SENP8 confirm: confirmation of human SENP8 protease inhibitors | shares compounds with SENP7 block | AID 488912 | Recombinant SENP8, Z-RLRGG-aminoluciferin luminescence, 60 min | inhibition, % at 12.5 µM | hit rate 40% among 6,200;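 active = mean inhibition across replicates above about 50%, limit read from the data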
SENP6 confirm: confirmation of human SENP6 protease inhibitors; shares compounds with SENP7 block; recombinant SENP6, Z-RLRGG-aminoluciferin luminescence; inhibition, % at 12.5 µM; hit rate 58% among 6,200; AID 488915
SENP7 conf: confirmation of human SENP7 protease inhibitors; shares compounds with SENP7 block; recombinant SENP7, Z-RLRGG-aminoluciferin luminescence, 40 min; inhibition, % at 12.5 µM; hit rate 69% among 6,200; AID 488917
Casp3 SENP sel: inhibits human caspase-3 in SENP selectivity test; hit rate 60% among 6,200; purified caspase-3, Z-DEVD-aminoluciferin luminescence, 60 min; inhibition, % at 12.5 µM; shares compounds with SENP7 block;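 active = mean inhibition above about 50%, limit read from the data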;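 also: plate controls were enzyme with DMSO for no effect and wells without caspase-3 for full effect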
Luc interf: interferes with luciferase luminescence in SENP counter-screen; hit rate 39% among 6,200; AID 488919; Pre-incubated SENP8/Z-RLRGG-aminoluciferin, luciferase luminescence interference; inhibition, % at 12.5 µM; shares compounds with SENP7 block;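 active = mean inhibition above about 50% when retested at one dose, limit read from the data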;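 also: plate controls were DMSO wells with completed reaction for no effect and substrate without enzyme for full effect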
The depositor's hits bear a star. Sampled rows, rich in hits. Any-hit rate of the full collection: about 3.3%.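 The calls were made as follows, unless noted: active = mean inhibition above about 50% in the one-dose retest (limit read from the data); inactive = the rest.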

Screening O=c1c2ccccc2nnn1CSc1ccccc1F returned SENP8 block-1 61*, NRP1-CendR mod 8, SENP7 block 68*, SENP1 inh 10, SENP8 block-2 12, SENP6 inh 49, SENP8 confirm 78*, SENP6 confirm 77*, SENP7 conf 94*, Casp3 SENP sel 84* and Luc interf 79*.
COc1ccc(-c2nnc(-c3ccccc3O)o2)cc1 was read as SENP8 block-1 84*, NRP1-CendR mod 14, SENP7 block 93*, SENP1 inh 2, SENP8 block-2 -169, SENP6 inh 80*, SENP8 confirm 51*, SENP6 confirm 42, SENP7 conf 67*, Casp3 SENP sel 56* and Luc interf 6.
O=c1[nH]c(=S)[nH]cc1Oc1ccc(Cl)cc1 was read as NRP1-CendR mod 3, SENP1 inh 6 and SENP8 block-2 29.
For CN=c1scc(-c2ccco2)n1/N=C/c1ccc(O)c(O)c1 the results were SENP8 block-1 56*, NRP1-CendR mod -19, SENP7 block 8, SENP1 inh -8, SENP8 block-2 -16, SENP6 inh 68*, SENP8 confirm 59*, SENP6 confirm 63*, SENP7 conf 86*, Casp3 SENP sel 45 and Luc interf 62*.
Screening COc1ccc(CN2CCC3CC2c2cc(-c4cccc(C)c4)ccc23)cc1 (configuration not stated) returned NRP1-CendR mod -6, SENP1 inh 0 and SENP8 block-2 6.
`O=C1COc2ccc(OCc3ccc(F)cc3)cc21` gave SENP8 block-1 48, NRP1-CendR mod 7, SENP7 block 64*, SENP1 inh -4, SENP8 block-2 12, SENP6 inh 71*, SENP8 confirm 68*, SENP6 confirm 67*, SENP7 conf 89*, Casp3 SENP sel 76* and Luc interf 50*.
`CC(C)C[C@@H](CN)NC(=O)c1nc[nH]c1C(=O)N[C@@H](C)C(=O)CNC[C@H](C)NC(=O)c1nc[nH]c1C(=O)N[C@@H](C)C(=O)O` gave NRP1-CendR mod -1, SENP1 inh -3 and SENP8 block-2 6.
For COc1ccccc1N=NC1C(=O)N(C(N)=S)N=C1C (configuration not stated) the results were SENP8 block-1 2, NRP1-CendR mod 13, SENP7 block 5, SENP1 inh 7, SENP8 block-2 31 and SENP6 inh -12.
`CCCCN1CC(=O)N2[C@@H]3c4cc(OC)ccc4OC[C@@H]3[C@H](C(=O)OCC)[C@]2(C)C1=O` gave NRP1-CendR mod 10, SENP1 inh -1 and SENP8 block-2 -20.
Screening O=c1c2ccccc2sc2ccc(C#CC3(O)CCCCC3)cc12 returned SENP8 block-1 96*, NRP1-CendR mod -25, SENP7 block 97*, SENP1 inh -93, SENP8 block-2 -260, SENP6 inh 98*, SENP8 confirm 97*, SENP6 confirm 99*, SENP7 conf 102*, Casp3 SENP sel 97* and Luc interf 44.
Screening CCCC#Cc1ccc2c(c1)O[C@H](CN(C)C(=O)CC1CC1)[C@H](C)CN([C@@H](C)CO)S2(=O)=O returned NRP1-CendR mod 1, SENP1 inh -4 and SENP8 block-2 0.
Screening COc1ccc2c(c1)CC/C2=N\OC(=O)c1ccccc1C returned SENP8 block-1 73*, NRP1-CendR mod -13, SENP7 block 80*, SENP1 inh 1, SENP8 block-2 7, SENP6 inh 79*, SENP8 confirm 28, SENP6 confirm 82*, SENP7 conf 83*, Casp3 SENP sel 72* and Luc interf 39.
Screening COc1ccc(Cl)cc1S(=O)(=O)NCCCn1ccnc1 returned SENP8 block-1 -4, NRP1-CendR mod 0, SENP7 block 0, SENP1 inh 1, SENP8 block-2 17, SENP6 inh 53*, SENP8 confirm 2, SENP6 confirm -3, SENP7 conf -2, Casp3 SENP sel -3 and Luc interf -4.
COc1ccc(-n2c(NC(=O)c3ccco3)c(C#N)c3nc4ccccc4nc32)cc1 was read as SENP8 block-1 95*, NRP1-CendR mod -45, SENP7 block 87*, SENP1 inh -22, SENP8 block-2 -251, SENP6 inh 97*, SENP8 confirm -3, SENP6 confirm 68*, SENP7 conf 54*, Casp3 SENP sel 4 and Luc interf 2.
For O=C1C(c2cc(=O)c3ccccc3[nH]2)=C(O)c2ccccc21 the results were SENP8 block-1 97*, NRP1-CendR mod -7, SENP7 block 100*, SENP1 inh 2, SENP8 block-2 23, SENP6 inh 98*, SENP8 confirm 94*, SENP6 confirm 99*, SENP7 conf 103*, Casp3 SENP sel 96* and Luc interf 95*.
`COc1ncnc2sc(-c3ccccc3)cc12` gave SENP8 block-1 97*, NRP1-CendR mod 6, SENP7 block 99*, SENP1 inh -3, SENP8 block-2 3, SENP6 inh 93*, SENP8 confirm 96*, SENP6 confirm 95*, SENP7 conf 100*, Casp3 SENP sel 95* and Luc interf 92*.
O=C(O)c1ccc(-c2nnc(-c3ccccc3)o2)cc1 was read as SENP8 block-1 95*, NRP1-CendR mod 12, SENP7 block 98*, SENP1 inh 3, SENP8 block-2 21, SENP6 inh 99*, SENP8 confirm 3, SENP6 confirm 97*, SENP7 conf 101*, Casp3 SENP sel 96* and Luc interf 81*.
COc1ccccc1NC1=C(NC(C)=O)C(=O)c2ccccc2C1=O was read as NRP1-CendR mod 10, SENP1 inh -2 and SENP8 block-2 0.
CC(C)C[C@@H]1COc2cc(N3CCC[C@H]3CO)ccc2S(=O)(=O)N1 was read as NRP1-CendR mod 15, SENP1 inh 0 and SENP8 block-2 10.
